Test results published in ChEMBL document CHEMBL2390836, “Synthesis and antitumor activities of naturally occurring oleanolic acid triterpenoid saponins and their derivatives” (Eur J Med Chem, 2013).

Tests used:
Format in all cases: functional, cell-based
A-375 = assay: Cytotoxicity against human A375 cells after 72 hrs by sulforhodamine B assay; settings: A-375, 72 h
Procedure, shortened: (§1)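 Cells seeded in 96-well plates and exposed in triplicate to a concentration gradient at 37 °C for 72 h. Total protein staining with sulforhodamine B was the read-out. IC50 was calculated by the Logit method from at least three independent experiments.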

A549 = assay: Cytotoxicity against human A549 cells after 72 hrs by sulforhodamine B assay; settings: A549, 72 h; procedure, shortened: as §1
HL-60 = assay: Cytotoxicity against human HL60 cells after 72 hrs by MTT assay; settings: HL-60, 72 h
Procedure, shortened: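 HL-60 human promyelocytic leukemia cells were plated in 96 wells and treated in triplicate with graded concentrations at 37 °C for 72 h. Viability was read by MTT reduction. IC50 was obtained by the Logit method from at least three independent experiments.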

Structure (SMILES)	IC50 (A-375)	IC50 (A549)	IC50 (HL-60)
C[C@@H]1O[C@@H](O[C@@H]2[C@@H](O)[C@H](C)O[C@@H](O[C@H]3[C@H](O[C@H]4CC[C@]5(C)[C@H]6CC=C7[C@@H]8CC(C)(C)CC[C@]8(C(=O)O)CC[C@@]7(C)[C@]6(C)CC[C@H]5C4(C)C)OC[C@@H](O)[C@@H]3O)[C@@H]2O)[C@H](O)[C@H](O)[C@H]1O	8.4 µM	16.2 µM	9.3 µM
C[C@@H]1O[C@@H](O[C@H]2[C@H](O[C@H]3CC[C@]4(C)[C@H]5CC=C6[C@@H]7CC(C)(C)CC[C@]7(C(=O)O)CC[C@@]6(C)[C@]5(C)CC[C@H]4C3(C)C)OC[C@@H](O)[C@@H]2O)[C@H](O)[C@H](O)[C@H]1O	5 µM	10.7 µM	3.6 µM
C[C@@H]1O[C@@H](O[C@H]2[C@@H](O[C@H]3CC[C@]4(C)[C@H]5CC=C6[C@@H]7CC(C)(C)CC[C@]7(C(=O)O)CC[C@@]6(C)[C@]5(C)CC[C@H]4C3(C)C)OC[C@H](O)[C@@H]2O)[C@H](O)[C@H](O)[C@H]1O	> 20 µM	> 20 µM	> 20 µM
C[C@@H]1O[C@@H](O[C@H]2[C@H](O[C@H]3CC[C@]4(C)[C@H]5CC=C6[C@@H]7CC(C)(C)CC[C@]7(C(=O)O)CC[C@@]6(C)[C@]5(C)CC[C@H]4C3(C)C)O[C@H](CO)[C@H](O)[C@@H]2O)[C@H](O)[C@H](O)[C@H]1O	5.1 µM	12.4 µM	2.5 µM
C[C@@H]1O[C@@H](O[C@H]2[C@@H](O)[C@@H](CO)O[C@@H](O[C@H]3CC[C@]4(C)[C@H]5CC=C6[C@@H]7CC(C)(C)CC[C@]7(C(=O)O)CC[C@@]6(C)[C@]5(C)CC[C@H]4C3(C)C)[C@@H]2O)[C@H](O)[C@H](O)[C@H]1O	15.4 µM	15.2 µM	> 20 µM
C[C@@H]1O[C@@H](O[C@H]2[C@H]3OC(c4ccccc4)OC[C@H]3O[C@@H](O[C@H]3CC[C@]4(C)[C@H]5CC=C6[C@@H]7CC(C)(C)CC[C@]7(C(=O)O)CC[C@@]6(C)[C@]5(C)CC[C@H]4C3(C)C)[C@@H]2O[C@@H]2O[C@@H](C)[C@H](O)[C@@H](O)[C@H]2O)[C@H](O)[C@H](O)[C@H]1O (some centres undefined)	> 20 µM	> 20 µM	> 20 µM
C[C@@H]1O[C@@H](O[C@H]2[C@H](O[C@H]3CC[C@]4(C)[C@H]5CC=C6[C@@H]7CC(C)(C)CC[C@]7(C(=O)O)CC[C@@]6(C)[C@]5(C)CC[C@H]4C3(C)C)O[C@H](CO)[C@@H](O)[C@@H]2O)[C@H](O)[C@H](O)[C@H]1O	11.6 µM	23.5 µM	12.9 µM
C[C@@H]1O[C@@H](O[C@@H]2[C@@H](O)[C@H](O[C@H]3CC[C@]4(C)[C@H]5CC=C6[C@@H]7CC(C)(C)CC[C@]7(C(=O)O)CC[C@@]6(C)[C@]5(C)CC[C@H]4C3(C)C)O[C@H](CO)[C@H]2O)[C@H](O)[C@H](O)[C@H]1O	> 20 µM	> 20 µM	> 20 µM
C[C@@H]1O[C@@H](O[C@H]2[C@H](O[C@H]3CC[C@]4(C)[C@H]5CC=C6[C@@H]7CC(C)(C)CC[C@]7(C(=O)O)CC[C@@]6(C)[C@]5(C)CC[C@H]4C3(C)C)O[C@H](CO)[C@@H](O)[C@@H]2O[C@@H]2O[C@@H](C)[C@H](O)[C@@H](O)[C@H]2O)[C@H](O)[C@H](O)[C@H]1O	> 20 µM	> 20 µM	> 20 µM
C[C@@H]1O[C@@H](O[C@H]2[C@H](O[C@H]3CC[C@]4(C)[C@H]5CC=C6[C@@H]7CC(C)(C)CC[C@]7(C(=O)O[C@@H]7O[C@H](CO[C@@H]8O[C@H](CO)[C@@H](O[C@@H]9O[C@@H](C)[C@H](O)[C@@H](O)[C@H]9O)[C@H](O)[C@H]8O)[C@@H](O)[C@H](O)[C@H]7O)CC[C@@]6(C)[C@]5(C)CC[C@H]4C3(C)C)OC[C@@H](O)[C@@H]2O)[C@H](O)[C@H](O)[C@H]1O	7.3 µM	10.5 µM	3.2 µM
C[C@@H]1O[C@@H](O[C@H]2[C@H](O)[C@@H](O)[C@H](OC[C@H]3O[C@@H](OC(=O)[C@]45CCC(C)(C)C[C@H]4C4=CC[C@@H]6[C@@]7(C)CC[C@H](O[C@@H]8OC[C@@H](O)[C@H](O)[C@H]8O)C(C)(C)[C@@H]7CC[C@@]6(C)[C@]4(C)CC5)[C@H](O)[C@@H](O)[C@@H]3O)O[C@@H]2CO)[C@H](O)[C@H](O)[C@H]1O	13.5 µM	11.9 µM	5.7 µM
C[C@@H]1O[C@@H](O[C@H]2[C@H](O[C@H]3CC[C@]4(C)[C@H]5CC=C6[C@@H]7CC(C)(C)CC[C@]7(C(=O)O)CC[C@@]6(C)[C@]5(C)CC[C@H]4C3(C)C)OC[C@@H](O)[C@@H]2O)[C@H](O)[C@H](O[C@@H]2O[C@H](CO)[C@@H](O)[C@H](O)[C@H]2O)[C@H]1O	5.5 µM	14.7 µM	4.6 µM
C[C@@H]1O[C@H](O[C@H]2[C@H](O[C@H]3CC[C@]4(C)[C@H]5CC=C6[C@@H]7CC(C)(C)CC[C@]7(C(=O)O)CC[C@@]6(C)[C@]5(C)CC[C@H]4C3(C)C)OC[C@H](O)[C@@H]2O)[C@H](O)[C@H](O)[C@H]1O	7.7 µM	17.5 µM	4.2 µM
C[C@@H]1O[C@@H](O[C@H]2[C@H](O[C@H]3CC[C@]4(C)[C@H]5CC=C6[C@@H]7CC(C)(C)CC[C@]7(C(=O)O)CC[C@@]6(C)[C@]5(C)CC[C@H]4C3(C)C)OC[C@H](O)[C@@H]2O)[C@H](O)[C@H](O[C@@H]2OC[C@@H](O)[C@H](O)[C@H]2O)[C@H]1O	8.9 µM	15.4 µM	3.4 µM
C[C@@H]1O[C@@H](O[C@H]2[C@H](O[C@H]3CC[C@]4(C)[C@H]5CC=C6[C@@H]7CC(C)(C)CC[C@]7(C(=O)O)CC[C@@]6(C)[C@]5(C)CC[C@H]4C3(C)C)OC[C@@H](O)[C@@H]2O)[C@H](O)[C@H](O[C@@H]2OC[C@@H](O)[C@H](O)[C@H]2O)[C@H]1O	6.3 µM	11.5 µM	4.5 µM
C[C@@H]1O[C@@H](O[C@H]2[C@H](O[C@H]3CC[C@]4(C)[C@H]5CC=C6[C@@H]7CC(C)(C)CC[C@]7(C(=O)O)CC[C@@]6(C)[C@]5(C)CC[C@H]4C3(C)C)OC[C@@H](O)[C@@H]2O)[C@H](O)[C@H](O[C@@H]2O[C@H](CO)[C@@H](O[C@@H]3O[C@H](CO)[C@@H](O)[C@H](O)[C@H]3O)[C@H](O)[C@H]2O)[C@H]1O	6.1 µM	7.8 µM	2.5 µM
C[C@@H]1O[C@@H](O[C@H]2[C@H](O[C@H]3CC[C@]4(C)[C@H]5CC=C6[C@@H]7CC(C)(C)CC[C@]7(C(=O)O[C@@H]7O[C@H](CO[C@@H]8O[C@H](CO)[C@@H](O)[C@H](O)[C@H]8O)[C@@H](O)[C@H](O)[C@H]7O)CC[C@@]6(C)[C@]5(C)CC[C@H]4C3(C)C)OC[C@@H](O)[C@@H]2O)[C@H](O)[C@H](O[C@@H]2O[C@H](CO)[C@@H](O[C@@H]3O[C@H](CO)[C@@H](O)[C@H](O)[C@H]3O)[C@H](O)[C@H]2O)[C@H]1O	> 20 µM	> 20 µM	> 20 µM
C[C@@H]1O[C@@H](O[C@H]2[C@H](O[C@H]3CC[C@]4(C)[C@H]5CC=C6[C@@H]7CC(C)(C)CC[C@]7(C(=O)O)CC[C@@]6(C)[C@]5(C)CC[C@H]4C3(C)C)OC[C@H](O)[C@@H]2O)[C@H](O)[C@H](O[C@@H]2O[C@H](CO)[C@@H](O[C@@H]3O[C@H](CO)[C@@H](O)[C@H](O)[C@H]3O)[C@H](O)[C@H]2O)[C@H]1O	5.9 µM	7.9 µM	3.5 µM
C[C@@H]1O[C@@H](O[C@H]2[C@H](O[C@H]3CC[C@]4(C)[C@H]5CC=C6[C@@H]7CC(C)(C)CC[C@]7(C(=O)O)CC[C@@]6(C)[C@]5(C)CC[C@H]4C3(C)C)OC[C@H](O)[C@@H]2O)[C@H](O)[C@H](O[C@@H]2O[C@H](CO)[C@@H](O)[C@H](O)[C@H]2O)[C@H]1O	12.1 µM	16.7 µM	6.1 µM
C[C@@H]1O[C@@H](O[C@H]2[C@H](O[C@H]3CC[C@]4(C)[C@H]5CC=C6[C@@H]7CC(C)(C)CC[C@]7(C(=O)O)CC[C@@]6(C)[C@]5(C)CC[C@H]4C3(C)C)OC[C@H](O)[C@@H]2O)[C@H](O)[C@H](O)[C@H]1O	8.4 µM	15.8 µM	9.2 µM
C[C@@H]1O[C@@H](O[C@H]2[C@H](O[C@H]3CC[C@]4(C)[C@H]5CC=C6[C@@H]7CC(C)(C)CC[C@]7(C(=O)O)CC[C@@]6(C)[C@]5(C)CC[C@H]4C3(C)C)OC[C@H](O)[C@@H]2O)[C@H](O)[C@H](O[C@@H]2OC[C@@H](O[C@@H]3O[C@H](CO)[C@@H](O)[C@H](O)[C@H]3O)[C@H](O)[C@H]2O)[C@H]1O	22.1 µM	> 20 µM	4.2 µM
CC1(C)CC[C@]2(C(=O)O)CC[C@]3(C)C(=CC[C@@H]4[C@@]5(C)CC[C@H](O[C@@H]6O[C@H](CO)[C@H](O)[C@H](O)[C@H]6O[C@@H]6O[C@H](CO)[C@@H](O)[C@H](O)[C@H]6O)C(C)(C)[C@@H]5CC[C@]43C)[C@@H]2C1	9.7 µM	17.9 µM	10.1 µM
C[C@@H]1O[C@@H](O[C@H]2[C@H](O[C@H]3CC[C@]4(C)[C@H]5CC=C6[C@@H]7CC(C)(C)CC[C@]7(C(=O)O)CC[C@@]6(C)[C@]5(C)CC[C@H]4C3(C)C)OC[C@H](O[C@@H]3O[C@H](CO)[C@@H](O)[C@H](O)[C@H]3O)[C@@H]2O)[C@H](O)[C@H](O[C@@H]2O[C@H](CO)[C@@H](O[C@@H]3O[C@H](CO)[C@@H](O)[C@H](O)[C@H]3O)[C@H](O)[C@H]2O)[C@H]1O	3.5 µM	6.2 µM	3.1 µM
